Data set [1] deals with T1, CYP3A4 (Homo sapiens, UniProt P08684). Put plainly: Inhibition of CYP3A4 in human liver microsomes at 10 uM using testosterone as probe substrate and in presence of co-factor measured after 20 mins by LC-MS/MS analysis relative to control. The class given is ADME. (Microsomes from liver hold many membrane-bound enzymes, among them those of drug oxidation.)
In data set [2] the target is CYP2D6 (Homo sapiens, UniProt P10635). Put plainly: Inhibition of CYP2D6 in human liver microsomes at 10 uM using probe substrate and in presence of co-factor measured after 20 mins by LC-MS/MS analysis relative to control. The class given is ADME.
Data set [3] has as its target T2, CYP1A2 (Homo sapiens, UniProt P05177).
T2 sequence (P05177 whole entry): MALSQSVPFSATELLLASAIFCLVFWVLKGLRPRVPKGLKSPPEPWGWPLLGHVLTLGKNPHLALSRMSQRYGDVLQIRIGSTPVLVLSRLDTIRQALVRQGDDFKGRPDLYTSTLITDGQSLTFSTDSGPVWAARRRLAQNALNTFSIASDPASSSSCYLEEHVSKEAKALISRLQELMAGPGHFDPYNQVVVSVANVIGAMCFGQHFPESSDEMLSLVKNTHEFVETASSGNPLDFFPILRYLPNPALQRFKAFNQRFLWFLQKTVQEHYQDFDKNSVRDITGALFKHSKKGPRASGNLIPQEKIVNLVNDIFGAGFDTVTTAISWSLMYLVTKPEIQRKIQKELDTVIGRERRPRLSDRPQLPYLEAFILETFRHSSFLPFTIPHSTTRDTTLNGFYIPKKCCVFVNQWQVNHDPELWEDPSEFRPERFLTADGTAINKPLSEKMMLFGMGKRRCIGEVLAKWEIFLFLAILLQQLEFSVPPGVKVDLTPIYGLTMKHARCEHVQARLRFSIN
Nature of the data set: Inhibition of CYP1A2 in human liver microsomes at 10 uM using probe substrate and in presence of co-factor measured after 20 mins by LC-MS/MS analysis relative to control. The class given is ADME.

For data set [4], the target named is CYP2C9 (Homo sapiens, UniProt P11712). Put plainly: Inhibition of CYP2C9 in human liver microsomes at 10 uM using probe substrate and in presence of co-factor measured after 20 mins by LC-MS/MS analysis relative to control. It is filed as ADME.
Data set [5] deals with CYP2C19 (Homo sapiens, UniProt P33261). Put plainly: Inhibition of CYP2C19 in human liver microsomes at 10 uM using probe substrate and in presence of co-factor measured after 20 mins by LC-MS/MS analysis relative to control. It is filed as ADME.
For data set [6], the target named is 3',5'-cyclic-AMP phosphodiesterase 4A (Homo sapiens, UniProt P27815). Nature of the data set: Inhibition of recombinant human PDE4A overexpressed in HEK293 cells assessed as reduction in cAMP hydrolysis by HTRF based immunoassay. It is filed as cell-based. Conditions: read-out: IC50. The method in brief:
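Human PDE4A from lysate of HEK293 cells overexpressing the enzyme hydrolyses cAMP; remaining cAMP measured by HTRF competitive immunoassay (d2-labelled cAMP vs cryptate anti-cAMP antibody), signal inversely proportional to cAMP; IC50 determined.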
In general terms: Time-resolved FRET reads energy transfer from a long-lived donor to a nearby acceptor.

Data set [7] concerns the target T1, CYP3A4. Put plainly: Inhibition of CYP3A4 in human liver microsomes at 10 uM using midazolam as probe substrate and in presence of co-factor measured after 20 mins by LC-MS/MS analysis relative to control. The class given is ADME.
Data set [8] is described as follows: in vitro. Conditions: mouse, liver microsomes.
A short description of data set [9]: Plasma protein binding in human at 5 uM measured after 4 hrs by LC-MS/MS analysis.
Data set [10] can be described thus: in vitro. Conditions: human, cryopreserved hepatocytes.
The nature of data set [11]: Plasma protein binding in mouse at 5 uM measured after 4 hrs by LC-MS/MS analysis.
A short description of data set [12]: Plasma protein binding in rat at 5 uM measured after 4 hrs by LC-MS/MS analysis.
Data set [13] is described as follows: in vitro. Conditions: human, liver microsomes.
Data set [14] is described as follows: in vitro. The following applies: mouse, cryopreserved hepatocytes.
Data set [15] is described as follows: in vitro. Conditions: rat, liver microsomes.
A short description of data set [16]: Thermodynamic solubility of compound at pH 3. The following applies: buffer.
The subject of data set [17] is Neutrophil. Nature of the data set: Inhibition of dog neutrophil cell migration. Conditions: Canis lupus familiaris.
A short description of data set [18]: Plasma protein binding in dog at 5 uM measured after 4 hrs by LC-MS/MS analysis.
A short description of data set [19]: in vitro. Conditions: rat, cryopreserved hepatocytes.
For data set [20], the target named is T3, Cytochrome P450 3A4 (Homo sapiens, UniProt P08684). Nature of the data set: Inhibition of CYP3A4 in human liver microsomes using midazolam as substrate and in presence of co-factor preincubated for 20 mins followed by substrate addition by LC-MS/MS analysis.
In data set [21] the target is Cytochrome P450 2C9 (Homo sapiens) (UniProt P11712).
The nature of data set [22]: physchem. The following applies: aqueous solution with 2% DMSO, pH 3.
A short description of data set [23]: in vitro. The following applies: mouse, cryopreserved hepatocytes. This is another data set of the same source.
Data set [24] is described as follows: in vitro. The following applies: human, cryopreserved hepatocytes. This is another data set of the same source.
Data set [25] in a line: Inhibition of embelin-induced migration of human neutrophils preincubated for 30 mins followed by embelin addition and measured after 1 hr by ATPlite luminescence assay. Conditions: Neutrophil.
In data set [26] the target is Cytochrome P450 2C19 (Homo sapiens, UniProt P33261). Put plainly: Inhibition of CYP2C19 in human liver microsomes using probe substrate and in presence of co-factor preincubated for 20 mins followed by substrate addition by LC-MS/MS analysis.
Data set [27] is described as follows: physchem. The following applies: aqueous solution with 2% DMSO, pH 7.4.
Data set [28] can be described thus: in vitro. Conditions: dog, liver microsomes.
Data set [29] in a line: in vitro. Conditions: dog, cryopreserved hepatocytes.
A short description of data set [30]: Inhibition of embelin-induced migration of rat neutrophils preincubated for 30 mins followed by embelin addition and measured after 1 hr by celltiter-glo assay. Conditions: Neutrophil.
Data set [31] is described as follows: Apparent permeability from apical to basolateral in human Caco2 cells at 10 uM measured after 60 mins by lucifer yellow dye based LC-MS/MS analysis. The following applies: Caco-2.
Data set [32] is described as follows: in vitro. The following applies: rat, cryopreserved hepatocytes. This is another data set of the same source.
Data set [33] addresses T3, Cytochrome P450 3A4. Nature of the data set: Inhibition of human CYP3A4 in human liver microsomes using testosterone as substrate and in presence of co-factor preincubated for 20 mins followed by substrate addition by LC-MS/MS analysis.
Data set [34] deals with T4, Cytochrome P450 1A2 (Homo sapiens, UniProt P05177).
T4 sequence (P05177 whole entry): T2 sequence (P05177 whole entry)
Nature of the data set: Inhibition of CYP1A2 in human liver microsomes using probe substrate and in presence of co-factor preincubated for 20 mins followed by substrate addition by LC-MS/MS analysis.

Data set [35] deals with Cytochrome P450 2D6 (Homo sapiens) (UniProt P10635).
Data set [36] is described as follows: in vitro. Conditions: dog, cryopreserved hepatocytes. The source holds these as a separate data set.
A short description of data set [37]: Thermodynamic solubility of compound at pH 7.4. Conditions: buffer.
Data set [38] can be described thus: in vitro. Conditions: rhesus monkey, liver microsomes.
Data set [39] in a line: in vivo. Conditions: male, Sprague-Dawley, rat, po, 5 mg/kg.

pIC50: −log10 of the molar value. Values after ≈ are worked out from the molar mass of the structure shown.

T1 sequence (P08684 whole entry): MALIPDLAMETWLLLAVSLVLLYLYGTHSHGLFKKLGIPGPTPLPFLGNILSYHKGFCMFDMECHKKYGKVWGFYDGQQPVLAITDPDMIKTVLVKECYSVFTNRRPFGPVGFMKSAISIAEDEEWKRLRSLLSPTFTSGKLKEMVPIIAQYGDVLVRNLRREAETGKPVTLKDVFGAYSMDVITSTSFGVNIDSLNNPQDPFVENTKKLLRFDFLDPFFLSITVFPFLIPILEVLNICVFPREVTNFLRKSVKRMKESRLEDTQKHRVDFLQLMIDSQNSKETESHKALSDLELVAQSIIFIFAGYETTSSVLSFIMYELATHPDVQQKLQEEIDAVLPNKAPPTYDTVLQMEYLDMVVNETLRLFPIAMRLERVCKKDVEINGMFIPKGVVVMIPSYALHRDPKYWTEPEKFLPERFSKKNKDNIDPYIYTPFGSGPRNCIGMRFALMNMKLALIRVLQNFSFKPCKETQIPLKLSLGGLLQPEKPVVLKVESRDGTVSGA
T3 sequence (P08684 whole entry): as above
Sequence of Cytochrome P450 2C9 (Homo sapiens) (P11712 whole entry, looked up): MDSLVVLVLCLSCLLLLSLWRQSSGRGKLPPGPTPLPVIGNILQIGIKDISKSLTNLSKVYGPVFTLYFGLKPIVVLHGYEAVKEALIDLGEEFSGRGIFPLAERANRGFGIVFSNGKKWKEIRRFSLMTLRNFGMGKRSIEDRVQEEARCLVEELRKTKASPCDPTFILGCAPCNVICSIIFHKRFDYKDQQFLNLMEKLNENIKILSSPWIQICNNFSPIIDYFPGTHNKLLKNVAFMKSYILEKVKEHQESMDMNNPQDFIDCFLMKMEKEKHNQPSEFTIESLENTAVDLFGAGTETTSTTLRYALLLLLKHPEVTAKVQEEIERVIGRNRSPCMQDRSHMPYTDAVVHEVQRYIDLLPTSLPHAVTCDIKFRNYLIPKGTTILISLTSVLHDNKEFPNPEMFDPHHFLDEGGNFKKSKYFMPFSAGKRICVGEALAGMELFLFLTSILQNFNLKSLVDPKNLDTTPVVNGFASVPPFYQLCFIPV
Sequence of CYP2C9 (P11712 whole entry): as the sequence (P11712 whole entry, looked up) above
Sequence of CYP2C19 (P33261 whole entry): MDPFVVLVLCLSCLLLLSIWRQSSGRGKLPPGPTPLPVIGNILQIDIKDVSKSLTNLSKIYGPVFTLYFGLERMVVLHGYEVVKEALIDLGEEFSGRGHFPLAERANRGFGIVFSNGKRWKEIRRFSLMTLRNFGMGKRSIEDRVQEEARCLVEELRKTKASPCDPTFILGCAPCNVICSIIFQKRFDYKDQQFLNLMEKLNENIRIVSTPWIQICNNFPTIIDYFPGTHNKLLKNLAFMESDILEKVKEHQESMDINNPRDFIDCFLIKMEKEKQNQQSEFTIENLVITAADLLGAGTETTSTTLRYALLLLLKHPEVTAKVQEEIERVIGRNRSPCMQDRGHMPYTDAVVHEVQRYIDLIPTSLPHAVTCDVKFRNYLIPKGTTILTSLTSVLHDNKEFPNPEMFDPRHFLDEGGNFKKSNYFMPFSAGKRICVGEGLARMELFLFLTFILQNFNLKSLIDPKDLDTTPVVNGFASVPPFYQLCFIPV
Sequence of Cytochrome P450 2C19 (P33261 whole entry): as above
Sequence of 3',5'-cyclic-AMP phosphodiesterase 4A (P27815 whole entry): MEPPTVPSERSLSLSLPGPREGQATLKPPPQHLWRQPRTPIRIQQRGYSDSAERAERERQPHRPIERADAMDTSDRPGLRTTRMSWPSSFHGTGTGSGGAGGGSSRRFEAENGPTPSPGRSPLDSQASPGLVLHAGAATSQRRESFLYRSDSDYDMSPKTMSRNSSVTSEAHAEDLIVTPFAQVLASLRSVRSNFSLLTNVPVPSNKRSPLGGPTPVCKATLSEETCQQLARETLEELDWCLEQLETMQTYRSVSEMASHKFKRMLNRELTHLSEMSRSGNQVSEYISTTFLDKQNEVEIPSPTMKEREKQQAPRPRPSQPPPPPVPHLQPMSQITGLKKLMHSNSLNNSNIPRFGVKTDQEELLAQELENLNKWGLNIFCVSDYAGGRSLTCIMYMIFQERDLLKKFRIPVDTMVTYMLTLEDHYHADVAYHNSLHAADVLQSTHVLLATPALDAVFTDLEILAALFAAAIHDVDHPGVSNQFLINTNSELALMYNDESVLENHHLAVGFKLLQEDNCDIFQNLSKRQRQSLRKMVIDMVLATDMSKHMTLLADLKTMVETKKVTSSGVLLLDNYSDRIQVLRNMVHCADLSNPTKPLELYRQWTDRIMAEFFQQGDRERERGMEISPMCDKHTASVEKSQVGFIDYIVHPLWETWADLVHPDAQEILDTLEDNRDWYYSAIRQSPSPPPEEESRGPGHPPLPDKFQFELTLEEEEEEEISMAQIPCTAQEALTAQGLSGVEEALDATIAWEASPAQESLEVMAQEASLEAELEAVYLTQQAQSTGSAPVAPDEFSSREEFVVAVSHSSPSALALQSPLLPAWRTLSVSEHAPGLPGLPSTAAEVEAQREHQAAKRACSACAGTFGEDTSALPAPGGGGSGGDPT
Sequence of Cytochrome P450 2D6 (Homo sapiens) (P10635 whole entry, looked up): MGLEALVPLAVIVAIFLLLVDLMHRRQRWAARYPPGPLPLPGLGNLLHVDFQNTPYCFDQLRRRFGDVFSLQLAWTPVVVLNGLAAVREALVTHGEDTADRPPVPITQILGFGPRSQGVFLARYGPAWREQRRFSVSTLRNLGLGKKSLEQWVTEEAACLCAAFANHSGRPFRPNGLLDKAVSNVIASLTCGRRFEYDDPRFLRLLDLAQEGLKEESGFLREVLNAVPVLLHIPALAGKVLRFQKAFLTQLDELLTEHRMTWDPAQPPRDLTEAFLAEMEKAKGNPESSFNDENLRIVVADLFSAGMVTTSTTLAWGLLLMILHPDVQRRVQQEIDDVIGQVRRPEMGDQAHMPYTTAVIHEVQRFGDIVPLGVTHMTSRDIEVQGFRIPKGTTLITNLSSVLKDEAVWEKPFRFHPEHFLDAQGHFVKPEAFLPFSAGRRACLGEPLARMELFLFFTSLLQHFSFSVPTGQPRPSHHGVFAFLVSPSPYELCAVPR
Sequence of CYP2D6 (P10635 whole entry): as the sequence (P10635 whole entry, looked up) above

On to `COc1cc2c(cc1OC)-c1cc(NCc3ccccc3)nc(=O)n1CC2`, for which the inhibition at 20 min, 10 µM in data set [1], in data set [2], in data set [3], in data set [4], in data set [5] and in data set [7] was below 33% each time. Moreover, the negative-log IC50 (pIC50) in data set [6] is 6.26.
For the compound `COc1ccc2c(c1)CCn1c-2cc(OCC2COc3ccccc3O2)nc1=O` (centres undefined), the intrinsic clearance (CLint scaled) at 0.5 h, 1 µM in data set [8] is 532 mL/min/kg; in [13], 76.7 mL/min/kg; in [15], 615 mL/min/kg. For the same compound, the fraction unbound at 4 h, 5 µM in data set [9] was 0.002; in [11] it was 0.01; in [12], 0.004. Moreover, the CLint scaled at 1 µM was 90 mL/min/kg in [10] and 375 mL/min/kg in [14].
On to `COc1ccc2c(c1)CCn1c-2cc(OCC2CCCCO2)nc1=O` (centres undefined), for which the values for the intrinsic metabolic clearance (CLint scaled) at 0.5 h, 1 µM in data set [8] and in data set [13] were 463 mL/min/kg and 21.7 mL/min/kg, respectively. Besides, the intrinsic clearance (CLint scaled) at 1 µM was 25 mL/min/kg in [10] and 575 mL/min/kg in data set [14].
Take `O=c1nc(OCC2COCCO2)cc2n1CCc1cc(CCc3ccccn3)ccc1-2` (centres undefined): the CLint scaled at 0.5 h, 1 µM in [8] was 517 mL/min/kg; in data set [13], 25 mL/min/kg.
On to `COc1ccc2c(c1)CCn1c-2cc(OCC2CCCO2)nc1=O` (centres undefined), for which the results for the CLint scaled at 0.5 h, 1 µM in data set [8] and in data set [13] were 2150 mL/min/kg and 33.3 mL/min/kg, respectively. For the same compound, the figures for the CLint scaled at 1 µM in [10] and in [14] were 23.3 mL/min/kg and 647 mL/min/kg, respectively.
As to `CN(CC#Cc1ccc2c(c1)CCn1c-2cc(OCC2COCCO2)nc1=O)Cc1ccccc1` (centres undefined), the intrinsic clearance (CLint scaled) at 0.5 h, 1 µM in data set [8] was 433 mL/min/kg; in data set [13], 88.3 mL/min/kg.
For `O=c1nc(OC[C@H]2COCCO2)cc2n1CCc1cc(C#CC3CC3)ccc1-2`, the CLint scaled at 0.5 h, 1 µM was 98.3 mL/min/kg in data set [8], 52.7 mL/min/kg in [28], 16 mL/min/kg in data set [13] and 82.8 mL/min/kg in data set [15]. Also, the solubility (thermodynamic) in data set [16] was 17.6 µg/mL (≈ 46.5 µM); in data set [37], 9.49 µg/mL (≈ 25.1 µM). Also, the pIC50 is 6.95 in data set [17]; below 4.30 in data set [20]; 5.73 in data set [21]; 7.29 in [25]; 4.74 in data set [26]; 6.82 in data set [30]. Moreover, the pIC50 is below 4.30 in data set [33], below 4.00 in data set [34] and 4.50 in data set [35]. Also, the unbound share (fraction unbound) at 4 h, 5 µM in [18] is 0.033; in data set [9], 0.059; in [11], 0.017; in data set [12], 0.037. In addition, the half-life at 1 µM in [19] is above 188 min; in data set [23] it was above 200 min; in data set [24], above 200 min; in data set [36], above 151 min. The solubility in data set [22] and in data set [27] was 113 µg/mL (≈ 299 µM) throughout. Further, the intrinsic clearance (CLint scaled) at 1 µM in [10] is below 21.3 mL/min/kg; in [29], below 32 mL/min/kg; in data set [32] it was below 35.3 mL/min/kg; in data set [14], below 72.8 mL/min/kg. Further, in [31], the apical-to-basolateral permeability (Papp A→B) at 1 h, 10 µM amounted to 31.2 ×10⁻⁶ cm/s.
For the compound `CC(C)CC(O)C#Cc1ccc2c(c1)CCn1c-2cc(OCC2COCCO2)nc1=O` (centres undefined), the CLint scaled at 0.5 h, 1 µM was 437 mL/min/kg in data set [8] and 255 mL/min/kg in [15].
With `COc1ccc2c(c1)CCn1c-2cc(OCC2COCCO2)nc1=O` (centres undefined), the intrinsic metabolic clearance (CLint scaled) at 0.5 h, 1 µM in data set [8] was 173 mL/min/kg; in data set [13], below 15 mL/min/kg; in [15] it was below 23.3 mL/min/kg. Besides, the free fraction (fraction unbound) at 4 h, 5 µM in data set [9] is 0.223; in data set [11], 0.389; in data set [12] it was 0.285. The CLint scaled at 1 µM in data set [10] is below 11.7 mL/min/kg; in data set [14] it was 262 mL/min/kg.
Take `N#Cc1ccccc1-c1ccc2c(c1)CCn1c-2cc(OCC2COCCO2)nc1=O` (centres undefined): the CLint scaled at 0.5 h, 1 µM in data set [8] is 151 mL/min/kg; in [28], 167 mL/min/kg; in data set [38] it was 193 mL/min/kg; in data set [13] it was 86.7 mL/min/kg; in data set [15] it was 105 mL/min/kg. Also, in data set [39], the AUC(0-inf) at 24 h is 2640 ng·h/mL.
In the case of `COc1cc2c(cc1OC)-c1cc(OCCCc3ccccc3)nc(=O)n1CC2`, in data set [27], the solubility was found to be 3 µg/mL (≈ 7.64 µM).

The term inhibition denotes the drop in the measured response relative to a control, in per cent. What is called pIC50 is the IC50 on a negative log10 scale, so that one unit is a factor of ten. For orientation: CLint scaled means a measure of how fast metabolising enzymes remove a compound, apart from limits set by blood flow. What is called fraction unbound is free concentration divided by total concentration. One may read the thermodynamic solubility as the concentration in solution at equilibrium with solid. As usually defined, the half-life is the time needed for the level to fall by half in the phase considered. A low value points to rapid decline. Usually solubility stands for the concentration that dissolves in the medium under given conditions. A word on the Papp A→B: it is the apparent permeability from the apical to the basolateral side of a cell layer. For orientation: AUC(0-inf) means total exposure, with the tail of the curve extrapolated. Low values mean low exposure, high ones high exposure.

For the origin of these results see ChEMBL document CHEMBL4673243, “Discovery of 9-Cyclopropylethynyl-2-((S)-1-[1,4]dioxan-2-ylmethoxy)-6,7-dihydropyrimido[6,1-a]isoquinolin-4-one (GLPG1205), a Unique GPR84 Negative Allosteric Modulator Undergoing Evaluation in a Phase II Clinical Trial” (J Med Chem, 2020).
